Measurements from ChEMBL document CHEMBL1143334, “Peri-substituted hexahydro-indolones as novel, potent and selective human EP3 receptor antagonists” (Bioorg Med Chem Lett, 2009).
Calls of active or inactive are those of the source. The rule behind the calls is not given here.

Key:
[1] = Aqueous solubility in 50 mM PSB buffer at pH 7.4 by HPLC analysis; format: physicochemical
In short: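 Samples were stirred overnight in 50 mM PSB buffer, pH 7.4, then filtered. Concentration was measured by HPLC against a 5-point standard curve, giving thermodynamic solubility.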

[2] = target: T1, Prostaglandin E2 receptor EP1 subtype (Homo sapiens) (UniProt P34995); assay: Binding affinity to human EP1 receptor at 20 uM by radioligand binding assay
T1 sequence (whole entry): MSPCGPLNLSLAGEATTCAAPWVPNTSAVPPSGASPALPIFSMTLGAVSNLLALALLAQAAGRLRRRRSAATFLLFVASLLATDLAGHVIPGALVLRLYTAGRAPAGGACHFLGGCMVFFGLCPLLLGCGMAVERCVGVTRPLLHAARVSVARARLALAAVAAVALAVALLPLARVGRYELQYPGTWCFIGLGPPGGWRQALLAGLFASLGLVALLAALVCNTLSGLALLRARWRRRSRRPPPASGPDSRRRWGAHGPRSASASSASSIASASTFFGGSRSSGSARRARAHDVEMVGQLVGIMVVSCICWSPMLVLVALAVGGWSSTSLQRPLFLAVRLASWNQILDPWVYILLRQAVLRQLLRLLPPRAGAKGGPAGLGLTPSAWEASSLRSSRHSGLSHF

Homo sapiens [3] = species on record: Homo sapiens; assay: Selectivity of human EP4 receptor over human EP3 receptor
[4] = Metabolic stability in rat liver microsomes after 30 mins; format: ADME, Microsome; settings: read-out: Stability
In short: (§1)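 Compound was incubated 30 min with liver microsomes from each species. Percent parent remaining was measured by LC/MS/MS.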

[5] = target: T2, Prostaglandin E2 receptor EP3 subtype (Homo sapiens) (UniProt P43115); assay: Ratio of IC50 for human EP3 receptor in presence of 10% human serum to IC50 for human EP3 receptor in buffer
T2 sequence (whole entry): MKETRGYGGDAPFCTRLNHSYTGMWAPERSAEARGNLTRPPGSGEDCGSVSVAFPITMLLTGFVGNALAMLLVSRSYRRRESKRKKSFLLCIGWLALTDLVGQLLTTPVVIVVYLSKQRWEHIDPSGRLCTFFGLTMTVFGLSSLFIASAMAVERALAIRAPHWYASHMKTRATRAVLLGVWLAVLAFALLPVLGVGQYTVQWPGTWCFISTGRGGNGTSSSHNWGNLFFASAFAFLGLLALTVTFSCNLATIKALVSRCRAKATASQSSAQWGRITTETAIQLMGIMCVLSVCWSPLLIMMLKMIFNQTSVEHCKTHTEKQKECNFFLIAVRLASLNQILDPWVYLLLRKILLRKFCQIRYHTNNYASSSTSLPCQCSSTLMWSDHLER
In short: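 Displacement of [3H]-PGE2 from human EP3 membrane preparations was run both with 10% human serum and in buffer alone. Fold-shift is IC50 with serum divided by IC50 in buffer.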

[6] = Metabolic stability in human liver microsomes after 30 mins; format: ADME, Microsome; settings: read-out: Stability; in short: as §1
[7] = target: T3, Prostaglandin E2 receptor EP3 subtype (Homo sapiens, UniProt P43115); assay: Antagonist activity at human EP3 receptor expressed in CHO-K1 cells assessed as reversal of inhibition of forskolin-induced cAMP production; format: functional, cell-based
T3 sequence (P43115 whole entry): T2 sequence (whole entry)
In short: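 CHO-K1 cells stably expressing human EP3 were exposed to increasing test compound concentrations for 10 min at 37 °C, with 5 μM forskolin plus 5 nM PGE2 present. Read-out was the block of PGE2's inhibition of the forskolin-induced cAMP rise, giving IC50.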

Homo sapiens [8] = species on record: Homo sapiens; assay: Selectivity of human EP1 receptor over human EP3 receptor
Homo sapiens [9] = species on record: Homo sapiens; assay: Selectivity of human EP2 receptor over human EP3 receptor
[10] = target: T4, Prostaglandin E2 receptor EP2 subtype (Homo sapiens, UniProt P43116); assay: Binding affinity to human EP2 receptor by radioligand binding assay
T4 sequence (P43116 whole entry): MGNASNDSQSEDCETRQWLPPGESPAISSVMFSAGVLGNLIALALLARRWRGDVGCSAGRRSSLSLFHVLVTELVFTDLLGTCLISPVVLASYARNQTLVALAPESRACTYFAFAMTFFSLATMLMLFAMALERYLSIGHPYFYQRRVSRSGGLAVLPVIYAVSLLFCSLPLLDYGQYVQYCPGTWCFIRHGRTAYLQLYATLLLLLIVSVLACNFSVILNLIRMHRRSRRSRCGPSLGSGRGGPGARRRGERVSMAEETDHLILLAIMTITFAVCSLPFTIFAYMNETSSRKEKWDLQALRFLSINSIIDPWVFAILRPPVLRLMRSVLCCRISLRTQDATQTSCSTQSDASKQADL

[11] = target: Prostaglandin F2-alpha receptor (Homo sapiens, UniProt P43088); assay: Binding affinity to human FP receptor by radioligand binding assay
Prostaglandin F2-alpha receptor, sequence (P43088 whole entry): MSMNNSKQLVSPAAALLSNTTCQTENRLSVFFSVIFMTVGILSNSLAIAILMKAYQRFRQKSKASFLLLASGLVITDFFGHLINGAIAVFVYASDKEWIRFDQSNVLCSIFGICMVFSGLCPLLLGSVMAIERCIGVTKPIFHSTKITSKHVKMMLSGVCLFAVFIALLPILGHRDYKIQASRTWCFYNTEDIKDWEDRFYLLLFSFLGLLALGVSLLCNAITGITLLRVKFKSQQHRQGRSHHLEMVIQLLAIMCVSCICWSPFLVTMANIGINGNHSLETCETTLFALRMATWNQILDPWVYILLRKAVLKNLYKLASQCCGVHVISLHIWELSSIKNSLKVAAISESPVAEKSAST

[12] = Metabolic stability in monkey liver microsomes after 30 mins; format: ADME, Macaca mulatta, Microsome; settings: rhesus monkey, read-out: Stability; in short: as §1
[13] = target: Prostaglandin E2 receptor EP4 subtype (Homo sapiens, UniProt P35408); assay: Binding affinity to human EP4 receptor by radioligand binding assay
Prostaglandin E2 receptor EP4 subtype, sequence (P35408 whole entry): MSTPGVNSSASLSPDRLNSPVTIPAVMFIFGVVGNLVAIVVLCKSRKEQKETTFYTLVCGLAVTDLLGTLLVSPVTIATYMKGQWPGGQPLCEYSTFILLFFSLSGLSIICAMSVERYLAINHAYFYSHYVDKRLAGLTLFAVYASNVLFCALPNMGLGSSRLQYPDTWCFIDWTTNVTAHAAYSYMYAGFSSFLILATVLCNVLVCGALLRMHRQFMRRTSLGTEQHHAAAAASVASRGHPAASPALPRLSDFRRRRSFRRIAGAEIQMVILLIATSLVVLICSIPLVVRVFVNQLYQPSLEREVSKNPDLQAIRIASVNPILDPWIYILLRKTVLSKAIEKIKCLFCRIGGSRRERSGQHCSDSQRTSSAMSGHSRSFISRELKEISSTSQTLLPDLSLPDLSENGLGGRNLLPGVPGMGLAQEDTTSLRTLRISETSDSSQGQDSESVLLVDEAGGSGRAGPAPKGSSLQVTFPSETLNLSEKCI

[14] = target: T3, Prostaglandin E2 receptor EP3 subtype; assay: Displacement of [3H]PGE2 from human EP3 receptor
In short: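 Displacement of [3H]-PGE2 from human EP3 receptor membrane preparations was run in buffer. IC50 values come from at least three experiments each.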

[15] = Metabolic stability in dog liver microsomes after 30 mins; format: ADME, Canis lupus familiaris, Microsome; settings: read-out: Stability; in short: as §1
Homo sapiens [16] = species on record: Homo sapiens; assay: Selectivity of human FP receptor over human EP3 receptor
[17] = target: T5, Prostaglandin E2 receptor EP1 subtype (Homo sapiens, UniProt P34995); assay: Binding affinity to human EP1 receptor by radioligand binding assay
T5 sequence (P34995 whole entry): T1 sequence (whole entry)

[18] = target: T4, Prostaglandin E2 receptor EP2 subtype; assay: Binding affinity to human EP2 receptor at 20 uM by radioligand binding assay

solubility [1] | Activity [2] | Selectivity ratio (Homo sapiens [3]) | remaining at 0.5 h [4] | fold change (FC) [5] | remaining at 0.5 h [6] | IC50 [7] | Selectivity ratio (Homo sapiens [8]) | Selectivity ratio (Homo sapiens [9]) | IC50 [10] | IC50 [11] | remaining at 0.5 h [12] | IC50 [13] | IC50 [14] | remaining at 0.5 h [15] | Selectivity ratio (Homo sapiens [16]) | IC50 [17] | Activity [18] | Compound
> 3000 µg/mL | inactive | > 1000 | 89% | 9.3 | 75% | 0.0035 µM | > 1000 | > 1000 | 13.9 µM | 3.8 µM | 54% | 6.2 µM | 0.0077 µM | 87% | > 1000 | – | – | CC12CCCC(/C=C/C(=O)NS(=O)(=O)c3cc(F)c(F)cc3F)=C1N(Cc1ccc(F)c(F)c1)C(=O)C2 (stereo not given)
– | inactive | > 1000 | 82% | 3.2 | 79% | – | > 1000 | > 1000 | 2.3 µM | 16.4 µM | – | 7.7 µM | 0.0094 µM | – | > 1000 | – | – | CC12CCCC(/C=C/C(=O)NS(=O)(=O)c3ccc(F)c(F)c3)=C1N(Cc1ccc(F)c(F)c1)C(=O)C2 (stereo not given)
– | – | > 1000 | 37% | 7 | 62% | – | > 1000 | > 1000 | – | 7.6 µM | – | 20.8 µM | 0.0037 µM | – | > 1000 | 11.6 µM | inactive | CC12CCCC(/C=C/C(=O)NS(=O)(=O)c3cc(F)c(F)cc3F)=C1N(Cc1ccc(Cl)cc1Cl)C(=O)C2 (stereo not given)
